Experimental data taken from ChEMBL document CHEMBL5724801, “EUbOPEN Chemogenomics Library - Multiplex” (2024).
Where “and” joins values, the source holds several entries; their conditions need not be identical. Equal values may be shown once.

System: HEK-293T
Test: Multiplex assay against HEK293T
Assay type: toxicity, cell-based
Details: human
In short: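 Live cells were stained at seeding with Hoechst33342, BioTracker Green Microtubule Cytoskeleton Dye, MitoTracker Red and Annexin V Alexa Fluor 680, then imaged on a CQ1 microscope at 37°C and 5% CO2 after compound addition. CellPathfinder machine-learning gating split cells into Hoechst high-intensity objects or normal cells. Normal cells were split into healthy, pyknosed or fragmented nuclei, and pyknosed cells into mitotic or apoptotic. Tubulin, mitochondrial-mass and membrane-permeability phenotypes are per cents of healthy-nucleus cells.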

[1] = 12 h, 1 µM, compound concentration 1 uM
[2] = 12 h, 10 µM, compound concentration 10 uM
[3] = 24 h, 1 µM, compound concentration 1 uM
[4] = 24 h, 10 µM, compound concentration 10 uM
[5] = 48 h, 1 µM, compound concentration 1 uM
[6] = 48 h, 10 µM, compound concentration 10 uM

Br.CS(=O)(=O)Nc1c(O)ccc2c1CCCC2C1=NCCN1 (stereo not drawn)
Population Apoptotic (%) [1]: 40% and 43%
Population Fragmented Nuclei (%) [1]: 7% and 5%
Population Healthy Nuclei (%) [1]: 80% and 81%
Population Hoechst High Intensity Objects (%) [1]: 5% and 8%
Population Membrane Permeable-Phenotype (%) [1]: 0%
Population Mitochondria Different-Phenotype (%) [1]: 45% and 52%
Population Mitotic Cells (%) [1]: 59% and 56%
Population Normal (%) [1]: 94% and 91%
Population Pyknosed Nuclei (%) [1]: 12%
Population Tubulin-Different-Phenotype (%) [1]: 26% and 18%
Total Cell Count [1]: 407 and 334
Population Apoptotic (%) [2]: 48% and 55%
Population Fragmented Nuclei (%) [2]: 8% and 6%
Population Healthy Nuclei (%) [2]: 76% and 79%
Population Hoechst High Intensity Objects (%) [2]: 12% and 14%
Population Membrane Permeable-Phenotype (%) [2]: 0%
Population Mitochondria Different-Phenotype (%) [2]: 60% and 67%
Population Mitotic Cells (%) [2]: 52% and 44%
Population Normal (%) [2]: 87% and 85%
Population Pyknosed Nuclei (%) [2]: 14%
Population Tubulin-Different-Phenotype (%) [2]: 33% and 26%
Total Cell Count [2]: 381 and 292
Population Apoptotic (%) [3]: 38% and 55%
Population Fragmented Nuclei (%) [3]: 10% and 6%
Population Healthy Nuclei (%) [3]: 79% and 80%
Population Hoechst High Intensity Objects (%) [3]: 5% and 8%
Population Membrane Permeable-Phenotype (%) [3]: 1% and 0%
Population Mitochondria Different-Phenotype (%) [3]: 34% and 41%
Population Mitotic Cells (%) [3]: 61% and 44%
Population Normal (%) [3]: 94% and 91%
Population Pyknosed Nuclei (%) [3]: 10% and 13%
Population Tubulin-Different-Phenotype (%) [3]: 21% and 17%
Total Cell Count [3]: 549 and 387
Population Apoptotic (%) [4]: 30% and 34%
Population Fragmented Nuclei (%) [4]: 11%
Population Healthy Nuclei (%) [4]: 75% and 77%
Population Hoechst High Intensity Objects (%) [4]: 6% and 11%
Population Membrane Permeable-Phenotype (%) [4]: 0%
Population Mitochondria Different-Phenotype (%) [4]: 40% and 46%
Population Mitotic Cells (%) [4]: 69% and 65%
Population Normal (%) [4]: 93% and 88%
Population Pyknosed Nuclei (%) [4]: 12% and 10%
Population Tubulin-Different-Phenotype (%) [4]: 23% and 21%
Total Cell Count [4]: 451 and 377
Population Apoptotic (%) [5]: 12% and 29%
Population Fragmented Nuclei (%) [5]: 14% and 11%
Population Healthy Nuclei (%) [5]: 78%
Population Hoechst High Intensity Objects (%) [5]: 4% and 6%
Population Membrane Permeable-Phenotype (%) [5]: 0%
Population Mitochondria Different-Phenotype (%) [5]: 20% and 22%
Population Mitotic Cells (%) [5]: 87% and 70%
Population Normal (%) [5]: 95% and 93%
Population Pyknosed Nuclei (%) [5]: 7% and 9%
Population Tubulin-Different-Phenotype (%) [5]: 14% and 12%
Total Cell Count [5]: 859 and 532
Population Apoptotic (%) [6]: 34% and 48%
Population Fragmented Nuclei (%) [6]: 16% and 14%
Population Healthy Nuclei (%) [6]: 76% and 79%
Population Hoechst High Intensity Objects (%) [6]: 4%
Population Membrane Permeable-Phenotype (%) [6]: 1% and 0%
Population Mitochondria Different-Phenotype (%) [6]: 22% and 27%
Population Mitotic Cells (%) [6]: 65% and 51%
Population Normal (%) [6]: 95%
Population Pyknosed Nuclei (%) [6]: 6% and 5%
Population Tubulin-Different-Phenotype (%) [6]: 12% and 11%
Total Cell Count [6]: 671 and 584

Cc1sc2c(c1C)C(c1ccc(Cl)cc1)=N[C@H](CC(=O)OC(C)(C)C)c1nnc(C)n1-2
Population Apoptotic (%) [1]: 40% and 44%
Population Fragmented Nuclei (%) [1]: 8% and 6%
Population Healthy Nuclei (%) [1]: 80% and 76%
Population Hoechst High Intensity Objects (%) [1]: 8% and 9%
Population Membrane Permeable-Phenotype (%) [1]: 0%
Population Mitochondria Different-Phenotype (%) [1]: 49% and 65%
Population Mitotic Cells (%) [1]: 60% and 55%
Population Normal (%) [1]: 91% and 90%
Population Pyknosed Nuclei (%) [1]: 10% and 17%
Population Tubulin-Different-Phenotype (%) [1]: 32% and 26%
Total Cell Count [1]: 478 and 333
Population Apoptotic (%) [2]: 41% and 66%
Population Fragmented Nuclei (%) [2]: 7% and 5%
Population Healthy Nuclei (%) [2]: 76% and 72%
Population Hoechst High Intensity Objects (%) [2]: 7% and 10%
Population Membrane Permeable-Phenotype (%) [2]: 0%
Population Mitochondria Different-Phenotype (%) [2]: 74% and 90%
Population Mitotic Cells (%) [2]: 58% and 33%
Population Normal (%) [2]: 92% and 89%
Population Pyknosed Nuclei (%) [2]: 15% and 21%
Population Tubulin-Different-Phenotype (%) [2]: 67% and 70%
Total Cell Count [2]: 395 and 303
Population Apoptotic (%) [3]: 32%
Population Fragmented Nuclei (%) [3]: 10%
Population Healthy Nuclei (%) [3]: 76% and 82%
Population Hoechst High Intensity Objects (%) [3]: 5% and 6%
Population Membrane Permeable-Phenotype (%) [3]: 0%
Population Mitochondria Different-Phenotype (%) [3]: 29% and 43%
Population Mitotic Cells (%) [3]: 68% and 67%
Population Normal (%) [3]: 94% and 93%
Population Pyknosed Nuclei (%) [3]: 13% and 6%
Population Tubulin-Different-Phenotype (%) [3]: 19% and 11%
Total Cell Count [3]: 609 and 479
Population Apoptotic (%) [4]: 41% and 49%
Population Fragmented Nuclei (%) [4]: 8% and 3%
Population Healthy Nuclei (%) [4]: 68% and 76%
Population Hoechst High Intensity Objects (%) [4]: 4% and 6%
Population Membrane Permeable-Phenotype (%) [4]: 0% and 1%
Population Mitochondria Different-Phenotype (%) [4]: 64% and 76%
Population Mitotic Cells (%) [4]: 58% and 50%
Population Normal (%) [4]: 95% and 93%
Population Pyknosed Nuclei (%) [4]: 23% and 19%
Population Tubulin-Different-Phenotype (%) [4]: 46% and 47%
Total Cell Count [4]: 468 and 378
Population Apoptotic (%) [5]: 18% and 30%
Population Fragmented Nuclei (%) [5]: 11% and 14%
Population Healthy Nuclei (%) [5]: 80% and 79%
Population Hoechst High Intensity Objects (%) [5]: 3% and 4%
Population Membrane Permeable-Phenotype (%) [5]: 1% and 0%
Population Mitochondria Different-Phenotype (%) [5]: 16% and 21%
Population Mitotic Cells (%) [5]: 81% and 69%
Population Normal (%) [5]: 96% and 95%
Population Pyknosed Nuclei (%) [5]: 7% and 5%
Population Tubulin-Different-Phenotype (%) [5]: 10% and 12%
Total Cell Count [5]: 1012 and 685
Population Apoptotic (%) [6]: 31% and 55%
Population Fragmented Nuclei (%) [6]: 9% and 8%
Population Healthy Nuclei (%) [6]: 73% and 76%
Population Hoechst High Intensity Objects (%) [6]: 3% and 5%
Population Membrane Permeable-Phenotype (%) [6]: 0%
Population Mitochondria Different-Phenotype (%) [6]: 47% and 66%
Population Mitotic Cells (%) [6]: 68% and 44%
Population Normal (%) [6]: 96% and 94%
Population Pyknosed Nuclei (%) [6]: 16% and 15%
Population Tubulin-Different-Phenotype (%) [6]: 19% and 28%
Total Cell Count [6]: 641 and 525

COc1ccccc1N1CCN(C[C@@H](C(=O)NC(C)(C)C)c2ccccc2)CC1.Cl.Cl
Population Apoptotic (%) [1]: 24% and 42%
Population Fragmented Nuclei (%) [1]: 7% and 4%
Population Healthy Nuclei (%) [1]: 77% and 76%
Population Hoechst High Intensity Objects (%) [1]: 7% and 6%
Population Membrane Permeable-Phenotype (%) [1]: 0%
Population Mitochondria Different-Phenotype (%) [1]: 48% and 77%
Population Mitotic Cells (%) [1]: 75% and 57%
Population Normal (%) [1]: 92% and 93%
Population Pyknosed Nuclei (%) [1]: 14% and 19%
Population Tubulin-Different-Phenotype (%) [1]: 47% and 35%
Total Cell Count [1]: 434 and 300
Population Apoptotic (%) [2]: 62% and 58%
Population Fragmented Nuclei (%) [2]: 7% and 5%
Population Healthy Nuclei (%) [2]: 69%
Population Hoechst High Intensity Objects (%) [2]: 7% and 16%
Population Membrane Permeable-Phenotype (%) [2]: 0%
Population Mitochondria Different-Phenotype (%) [2]: 88% and 79%
Population Mitotic Cells (%) [2]: 37% and 41%
Population Normal (%) [2]: 92% and 83%
Population Pyknosed Nuclei (%) [2]: 23% and 25%
Population Tubulin-Different-Phenotype (%) [2]: 74% and 59%
Total Cell Count [2]: 333 and 231
Population Apoptotic (%) [3]: 19% and 34%
Population Fragmented Nuclei (%) [3]: 8% and 11%
Population Healthy Nuclei (%) [3]: 81% and 76%
Population Hoechst High Intensity Objects (%) [3]: 4% and 6%
Population Membrane Permeable-Phenotype (%) [3]: 0%
Population Mitochondria Different-Phenotype (%) [3]: 31% and 54%
Population Mitotic Cells (%) [3]: 80% and 65%
Population Normal (%) [3]: 95% and 93%
Population Pyknosed Nuclei (%) [3]: 9% and 11%
Population Tubulin-Different-Phenotype (%) [3]: 29% and 28%
Total Cell Count [3]: 563 and 387
Population Apoptotic (%) [4]: 45% and 66%
Population Fragmented Nuclei (%) [4]: 8%
Population Healthy Nuclei (%) [4]: 68% and 76%
Population Hoechst High Intensity Objects (%) [4]: 7% and 14%
Population Membrane Permeable-Phenotype (%) [4]: 0%
Population Mitochondria Different-Phenotype (%) [4]: 77% and 73%
Population Mitotic Cells (%) [4]: 54% and 33%
Population Normal (%) [4]: 92% and 85%
Population Pyknosed Nuclei (%) [4]: 23% and 15%
Population Tubulin-Different-Phenotype (%) [4]: 61% and 48%
Total Cell Count [4]: 377 and 251
Population Apoptotic (%) [5]: 22% and 38%
Population Fragmented Nuclei (%) [5]: 13% and 10%
Population Healthy Nuclei (%) [5]: 78% and 80%
Population Hoechst High Intensity Objects (%) [5]: 2% and 6%
Population Membrane Permeable-Phenotype (%) [5]: 1% and 0%
Population Mitochondria Different-Phenotype (%) [5]: 19% and 37%
Population Mitotic Cells (%) [5]: 77% and 61%
Population Normal (%) [5]: 97% and 93%
Population Pyknosed Nuclei (%) [5]: 8% and 9%
Population Tubulin-Different-Phenotype (%) [5]: 18% and 20%
Total Cell Count [5]: 908 and 480
Population Apoptotic (%) [6]: 50% and 62%
Population Fragmented Nuclei (%) [6]: 14% and 10%
Population Healthy Nuclei (%) [6]: 72% and 76%
Population Hoechst High Intensity Objects (%) [6]: 6% and 5%
Population Membrane Permeable-Phenotype (%) [6]: 0%
Population Mitochondria Different-Phenotype (%) [6]: 59% and 58%
Population Mitotic Cells (%) [6]: 49% and 37%
Population Normal (%) [6]: 93% and 94%
Population Pyknosed Nuclei (%) [6]: 13%
Population Tubulin-Different-Phenotype (%) [6]: 44% and 36%
Total Cell Count [6]: 467 and 375
